Reference: ChEMBL document CHEMBL1149883, “alpha-Glucosidase inhibitory activity of triterpenoids from Cichorium intybus” (J Nat Prod, 2008)
The source made the active and inactive calls. No cut-off for these calls is given here.

target: not listed separately; experiment: (§1) Inhibition of Saccharomyces sp. alpha-glucosidase
In short: (§2)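 Read spectrophotometrically at pH 6.9 and 37 °C in 50 mM sodium phosphate buffer with 100 mM NaCl. Substrate was 0.5 mM p-nitrophenyl α-D-glucopyranoside, and enzyme was 250 m units/mL. The rise in absorbance at 400 nm from PNP-G hydrolysis was followed continuously. 1-Deoxynojirimycin (0.425 mM) and acarbose (0.78 mM) served as positive controls. Modified from Oki et al.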

SMILES	IC50 [µM]
C=C1[C@H](OC(C)=O)C[C@]2(C)CC[C@]3(C)[C@H](CC[C@@H]4[C@@]5(C)CC[C@H](OC(C)=O)C(C)(C)[C@@H]5CC[C@]43C)[C@H]2[C@H]1C	10
COc1cc(C(=O)O)ccc1O [VANILLIC ACID]	69
C[C@H]1C(=O)CC[C@@H]2[C@]1(C)CC[C@H]1[C@@]2(C)CC[C@@]2(C)[C@@H]3CC(C)(C)CC[C@]3(C)CC[C@]12C [FRIEDELINE]	321
C=C1[C@H](O)C[C@]2(C)CC[C@]3(C)[C@H](CC[C@@H]4[C@@]5(C)CC[C@H](O)C(C)(C)[C@@H]5CC[C@]43C)[C@H]2[C@H]1C	51.9
OC[C@H]1NC[C@H](O)[C@@H](O)[C@@H]1O [DUVOGLUSTAT]	425

tested on: Saccharomyces sp.; experiment: as §1; in short: as §2

SMILES	Activity
C=C(C)[C@@H]1CC[C@]2(CO)CC[C@]3(C)[C@H](CC[C@@H]4[C@@]5(C)CC[C@H](O)C(C)(C)[C@@H]5CC[C@]43C)[C@@H]12	inactive
CC[C@H](CC[C@@H](C)[C@H]1CC[C@H]2[C@@H]3CC=C4C[C@@H](O)CC[C@]4(C)[C@H]3CC[C@]12C)C(C)C	inactive
C=C1[C@@H]2CC[C@@]3(C)[C@@H](c4ccoc4)OC(=O)C[C@@]13O[C@H]1CC(=O)C(C)(C)[C@H](C(O)C(=O)OC)[C@]12C (stereo not given in full)	inactive
C=C(C)[C@@H]1CC[C@]2(C=O)CC[C@]3(C)[C@H](CC[C@@H]4[C@@]5(C)CC[C@H](O)C(C)(C)[C@@H]5CC[C@]43C)[C@@H]12	inactive
C=C(C)[C@@H]1CC[C@]2(C(=O)O)CC[C@]3(C)[C@H](CC[C@@H]4[C@@]5(C)CC[C@H](O)C(C)(C)[C@@H]5CC[C@]43C)[C@@H]12	inactive
O=c1ccc2cc(O)c(O)cc2o1	inactive
COc1cc(C(=O)O)cc(OC)c1O	inactive
CO[C@H]1O[C@H](CO)[C@H](O)[C@H](O)[C@H]1O	inactive
CC[C@H](/C=C/[C@@H](C)[C@H]1CC[C@H]2[C@@H]3CC=C4C[C@@H](O)CC[C@]4(C)[C@H]3CC[C@]12C)C(C)C	inactive
C=C(C)[C@@H]1CC[C@]2(C)CC[C@]3(C)[C@H](CC[C@@H]4[C@@]5(C)CC[C@H](O)C(C)(C)[C@@H]5CC[C@]43C)[C@@H]12	inactive
